These results are taken from PubChem BioAssay.

The structures appear in SMILES notation. Calls of active or inactive are those of the source.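 Rule for the calls, unless noted: active = viability at or below 30% in both replicate assays; inconclusive = viability at or below 30% in just one of the two assays; inactive = the rest.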

The nature of test [1]: Her2 expression decrease, cell viability multiplex – SKBR3 breast tumor cells, AlphaScreen, ATP viability, primary screen (AID 461;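 active = Her2 level under about 52% in both replicate screens, with viability over 70% of control, limit read from the data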;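 for Her2 level: lower value means less Her2 protein in the cells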;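 for viability: percent of carrier control wells set as 100% viability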). To be noted: SKBR3 Her2 protein level, 18-24 h, measured here: SKBR3 viability, ATP luminescence, at 10 µM. On the technique in general: Alpha assays give light when donor and acceptor beads are brought close together.
The target of test [2] is Receptor tyrosine-protein kinase erbB-2 (Homo sapiens) (UniProt P04626). The description is as above. Conditions: 18-24 h, at 10 µM, stronger effect = lower value.
Test [3] is described as follows: reduced viability of SK-BR-3 breast cancer cells – cell-based, 24 h, human, pilot screen (AID 572;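 active = viability at or below 10% of carrier control in both of two separate runs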;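 note: compound exposure lasted between 18 and 24 h rather than exactly 24 h; 100% = carrier-treated control wells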). To be noted: SK-BR-3 viability, CellTiter-Glo luminescence, at 10 µM, stronger effect = lower value.
The nature of test [4]: HUVEC growth inhibition – cell-based, human, primary screen (AID 575).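 Note: 100% = median of untreated cell wells with 0.1% DMSO on each plate.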 To be noted: HUVEC proliferation, CellTiter-Glo luminescence, 72 h; at 10 µM; stronger effect = lower value. The procedure, abridged: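 material = primary HUVEC, no more than 12 passages | input = 1250 cells per well | controls = vehicle and MePR control wells | measured by = CTG luminescence | times = 72 h compound incubation | format = collagen-coated 384-well format | read-out = % viability vs DMSO wells | doses = single 10 µM dose, 0.1% DMSO, from 5x medium stock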
In general terms: Cellular ATP, detected with luciferase, serves as a proxy for viable cell number.

The nature of test [5]: H69AR cell proliferation blockers – human, duplicate replicates, primary screen (AID 580;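 active = viability at or under a set limit in both replicates, limit being median viability minus 3 SD, cut at about 48% in these data, passing the limit was not always enough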;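 note: 100% = mean luminescence of untreated wells and 0% = no signal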). To be noted: H69AR lung tumor cells viability, ATP luminescence, 72 h; at 10 µM; stronger effect = lower value.
Test [6] is described as follows: MRP1 drug-resistance reversers in H69AR cells – cell-based, doxorubicin co-treatment, pilot screen (AID 601;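 active = viability loss from added drug above about 55%, and viability with drug at most 40%, in both replicates, limit read from the data, passing the limit was not always enough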). To be noted: CellTiter-Glo, 72 h, at 10 µM; for differential viability (reversal): stronger effect = higher value.
The nature of test [7]: yeast transport mutant growth inhibition pilot in 384-well plates, post-Golgi transport modulator project (AID 636; in the data active = inhibition above about 31%). Conditions: absorbance 615 nm, about 18 h, stronger effect = higher value.
A short description of test [8]: growth suppression of yeast trafficking mutant, preliminary HTS, modulators of trafficking downstream of Golgi apparatus project, 1536-format plate, OD 615 nm (AID 637; in the data active = inhibition above about 30%). Conditions: yeast transport mutant growth, absorbance 615 nm, 18 h; stronger effect = higher value.
[9] abbreviates: H69AR cells + 2 uM doxorubicin, measured here: viability with 2 uM doxorubicin, stronger effect = lower value.
[10] abbreviates: H69AR cells, compound alone cytotoxicity.

Chain of Receptor tyrosine-protein kinase erbB-2 (Homo sapiens) (P04626 whole entry, looked up): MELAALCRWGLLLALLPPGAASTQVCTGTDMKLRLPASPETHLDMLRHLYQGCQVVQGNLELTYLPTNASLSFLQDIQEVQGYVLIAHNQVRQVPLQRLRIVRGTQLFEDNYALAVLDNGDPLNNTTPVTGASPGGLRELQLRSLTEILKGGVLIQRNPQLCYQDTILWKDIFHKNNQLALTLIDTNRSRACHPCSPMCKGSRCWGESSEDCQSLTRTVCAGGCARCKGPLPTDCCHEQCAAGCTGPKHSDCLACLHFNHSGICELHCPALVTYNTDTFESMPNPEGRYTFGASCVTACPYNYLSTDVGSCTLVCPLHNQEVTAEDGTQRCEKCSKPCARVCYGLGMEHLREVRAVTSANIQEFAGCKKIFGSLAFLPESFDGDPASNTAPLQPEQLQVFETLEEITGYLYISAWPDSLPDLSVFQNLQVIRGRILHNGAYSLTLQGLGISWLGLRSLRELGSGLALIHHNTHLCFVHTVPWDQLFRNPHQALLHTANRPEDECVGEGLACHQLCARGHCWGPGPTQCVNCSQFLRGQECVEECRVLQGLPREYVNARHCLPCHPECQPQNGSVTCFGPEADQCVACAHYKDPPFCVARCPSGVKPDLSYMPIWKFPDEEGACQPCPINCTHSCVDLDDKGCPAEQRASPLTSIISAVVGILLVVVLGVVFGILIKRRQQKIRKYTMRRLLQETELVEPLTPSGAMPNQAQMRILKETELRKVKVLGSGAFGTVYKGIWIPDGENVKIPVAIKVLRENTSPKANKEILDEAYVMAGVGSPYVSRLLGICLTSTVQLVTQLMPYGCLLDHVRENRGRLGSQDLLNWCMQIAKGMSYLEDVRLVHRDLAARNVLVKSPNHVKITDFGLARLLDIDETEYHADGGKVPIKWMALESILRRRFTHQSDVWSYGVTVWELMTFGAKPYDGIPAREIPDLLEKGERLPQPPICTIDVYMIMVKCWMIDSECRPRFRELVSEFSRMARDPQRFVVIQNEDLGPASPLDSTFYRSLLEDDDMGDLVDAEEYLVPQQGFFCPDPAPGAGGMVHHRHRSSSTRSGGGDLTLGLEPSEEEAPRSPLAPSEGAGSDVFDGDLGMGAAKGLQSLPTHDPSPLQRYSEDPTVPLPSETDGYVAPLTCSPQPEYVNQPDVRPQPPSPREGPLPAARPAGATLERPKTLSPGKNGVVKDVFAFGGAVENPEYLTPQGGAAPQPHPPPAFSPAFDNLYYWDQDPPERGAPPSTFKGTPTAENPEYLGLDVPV

Consider `Cc1nc2c(c(=O)n1CC1CCCO1)c1nc3ccccc3nc1n2CC(C)C` (stereo not given), for which the viability (usually a read-out of living cells in per cent, often relative to untreated cells) in test [1] is 96.5%; in test [3], 96.5% (inactive); in test [4], 104% (inactive); in test [5], 84.2% (inactive); in test [6] (setting [9]), 94.1%; in test [6] (setting [10]), 84.2%. Also, the Her2 level in test [2] is 89.5% (inactive). Moreover, in test [6] (H69AR cells + 2 uM doxorubicin), the differential viability (reversal) was -9.93% (inactive). The inhibition (in general, the drop in the measured response relative to a control, in per cent) in test [7] was 2.63% (inactive); in test [8], 0.81% (inactive).

On to `COc1ccc(N2CCN(C(=O)CSc3nnc(Cn4nnc5ccccc54)n3C)CC2)cc1`, for which the viability in test [1] is 99.5%; in test [3], 99.5% (inactive); in test [4] it was 108% (inactive); in test [5], 103% (inactive); in test [6] (setting [9]), 92.1%; in test [6] (setting [10]), 103%. In addition, in test [2], the Her2 level was 111% (inactive). In test [6] (H69AR cells + 2 uM doxorubicin), the differential viability (reversal) is 11.4% (inactive). In addition, the inhibition in test [7] was -1.97% (inactive); in test [8] it was -6.61% (inactive).

On to `CC(C)CCNC(=O)NC(=O)CSc1nnc(-c2ccccc2Br)o1`, for which the viability is 95% in test [1]; 95% (inactive) in test [3]; 85.8% (inactive) in test [4]; 104% (inactive) in test [5]; 101% in test [6] (setting [9]); 104% in test [6] (setting [10]). For the same compound, in test [2], the Her2 level is 95.5% (inactive). The differential viability (reversal) in test [6] (H69AR cells + 2 uM doxorubicin) is 2.91% (inactive). In addition, the inhibition is -4.74% (inactive) in test [7] and 0% (inactive) in test [8].

For the compound `COc1ccc(Cc2nnc3n2N=C(c2cc4ccccc4o2)CS3)cc1OC`, the viability in test [1] is 77%; in test [3] it was 77% (inactive); in test [4], 64.4% (inactive); in test [5] it was 35% (active); in test [6] (setting [9]), 55%; in test [6] (setting [10]) it was 35%. Besides, the Her2 level in test [2] is 79.5% (inactive). For the same compound, the differential viability (reversal) in test [6] (H69AR cells + 2 uM doxorubicin) was -20% (inactive). Further, the inhibition in test [7] is -7.03% (inactive); in test [8] it was -0.67% (inactive).

On to `CC1CCN(c2oc(-c3cccc4ccccc34)nc2C#N)CC1`, for which the viability in test [1] is 104%; in test [3], 104% (inactive); in test [4], 81.7% (inactive); in test [5] it was 91.7% (inactive); in test [6] (setting [9]), 82.3%; in test [6] (setting [10]), 91.7%. Moreover, the Her2 level in test [2] is 72.5% (inactive). For the same compound, the differential viability (reversal) in test [6] (H69AR cells + 2 uM doxorubicin) was 9.42% (inactive). Further, the inhibition was -5.53% (inactive) in test [7] and -7.33% (inactive) in test [8].

For `COc1ccc(-c2c(=O)n(OCc3ccccn3)c3ccccc3[n+]2[O-])cc1OC`, the viability in test [1] was 105%; in test [3] it was 105% (inactive); in test [4], 87.6% (inactive); in test [5], 89.2% (inactive); in test [6] (setting [9]), 91.6%; in test [6] (setting [10]) it was 89.2%. In addition, the Her2 level in test [2] is 98% (inactive). Besides, the differential viability (reversal) in test [6] (H69AR cells + 2 uM doxorubicin) was -2.4% (inactive). For the same compound, the figures for the inhibition in test [7] and in test [8] were -4% (inactive) and -3.65% (inactive), respectively.

As to `CCCN1C(=O)c2cc(C(=O)O)ccc2C1O` (stereo not given), the viability is 113% in test [1]; 113% (inactive) in test [3]; 90.1% (inactive) in test [4]; 103% (inactive) in test [5]; 84.1% in test [6] (setting [9]); 103% in test [6] (setting [10]). In addition, the Her2 level in test [2] was 100% (inactive). Also, the differential viability (reversal) in test [6] (H69AR cells + 2 uM doxorubicin) was 18.7% (inactive). Besides, the inhibition in test [7] was -1.07% (inactive); in test [8], 1.48% (inactive).

`Cc1ccccc1NS(=O)(=O)c1cc(C(=O)N2CCCC2)ccc1C`: the viability in test [1] is 108%; in test [3] it was 108% (inactive); in test [4], 82.9% (inactive); in test [5], 84.2% (inactive); in test [6] (setting [9]) it was 88.4%; in test [6] (setting [10]) it was 84.2%. Besides, the Her2 level in test [2] is 91.5% (inactive). Moreover, the differential viability (reversal) in test [6] (H69AR cells + 2 uM doxorubicin) was -4.14% (inactive). In addition, the inhibition is -5.14% (inactive) in test [7] and -8.25% (inactive) in test [8].

For the compound `O=C(COc1ccccc1)Nc1ccccc1N1CCN(c2ccccc2)CC1`, the viability in test [1] was 80%; in test [3], 80% (inactive); in test [4] it was 96% (inactive); in test [5], 84.2% (inactive); in test [6] (setting [9]) it was 82.6%; in test [6] (setting [10]) it was 84.2%. Besides, the Her2 level in test [2] is 86% (inactive). Besides, in test [6] (H69AR cells + 2 uM doxorubicin), the differential viability (reversal) is 1.58% (inactive). Moreover, the inhibition in test [7] was -4.27% (inactive); in test [8] it was 2.62% (inactive).

Turning to `COc1ccc(N2CCN(C(=O)CSc3ccccc3N)CC2)cc1`, the viability is 85.5% in test [1]; 85.5% (inactive) in test [3]; 88.2% (inactive) in test [4]; 94.9% (inactive) in test [5]; 97.5% in test [6] (setting [9]); 94.9% in test [6] (setting [10]). Besides, the Her2 level in test [2] was 88% (inactive). In addition, the differential viability (reversal) in test [6] (H69AR cells + 2 uM doxorubicin) was -2.63% (inactive). The inhibition is 0% (inactive) in test [7] and -0.55% (inactive) in test [8].

Regarding `CSC(=O)CC(=O)NC(=O)c1ccccc1`, the viability is 102% in test [1]; 102% (inactive) in test [3]; 108% (inactive) in test [4]; 97.9% (inactive) in test [5]; 104% in test [6] (setting [9]); 97.9% in test [6] (setting [10]). For the same compound, in test [2], the Her2 level is 97% (inactive). Moreover, the differential viability (reversal) in test [6] (H69AR cells + 2 uM doxorubicin) was -5.79% (inactive). In addition, the inhibition in test [7] is -1.05% (inactive); in test [8] it was 5.74% (inactive).

On to `CCn1c(SCC(=O)Nc2cc(C)on2)nc2sc3c(c2c1=O)CCCC3`, for which the viability in test [1] is 91%; in test [3] it was 91% (inactive); in test [4], 84.5% (inactive); in test [5], 12.6% (active); in test [6] (setting [9]), 10.6%; in test [6] (setting [10]), 12.6%. The Her2 level in test [2] is 76.5% (inactive). Moreover, the differential viability (reversal) in test [6] (H69AR cells + 2 uM doxorubicin) was 2.02% (inactive). Besides, the figures for the inhibition in test [7] and in test [8] were -4.93% (inactive) and 7.78% (inactive), respectively.

With `Nc1c(N2CCCCC2)c(=O)[nH]c(=O)n1-c1ccccc1`, the viability in test [1] is 105%; in test [3] it was 105% (inactive); in test [4] it was 102% (inactive); in test [5], 109% (inactive); in test [6] (setting [9]), 95.3%; in test [6] (setting [10]), 109%. The Her2 level in test [2] is 139% (inactive). In addition, in test [6] (H69AR cells + 2 uM doxorubicin), the differential viability (reversal) is 13.9% (inactive). The inhibition in test [7] is -2.86% (inactive); in test [8], -4.33% (inactive).

For `CN(CC(O)COCc1cccs1)C1CCCCC1` (stereo not given), the viability in test [1] is 93.5%; in test [3], 93.5% (inactive); in test [4], 93.2% (inactive); in test [5], 106% (inactive); in test [6] (setting [9]), 95.4%; in test [6] (setting [10]), 106%. The Her2 level in test [2] was 90% (inactive). Further, the differential viability (reversal) in test [6] (H69AR cells + 2 uM doxorubicin) is 10.9% (inactive). For the same compound, the values for the inhibition in test [7] and in test [8] were -3.47% (inactive) and 5.57% (inactive), respectively.

`CCOc1ccc(CCNC(=O)CCc2nc(-c3ccc(OC)cc3)no2)cc1OCC`: the viability in test [1] is 86.5%; in test [3], 86.5% (inactive); in test [4], 81.9% (inactive); in test [5], 94.3% (inactive); in test [6] (setting [9]), 99.4%; in test [6] (setting [10]), 94.3%. Moreover, in test [2], the Her2 level is 104% (inactive). Further, the differential viability (reversal) in test [6] (H69AR cells + 2 uM doxorubicin) is -5.12% (inactive). Besides, the inhibition in test [7] was -1.05% (inactive); in test [8], 3.17% (inactive).

For the compound `Cc1nc(C)c2c(c1C(F)(F)F)-c1ccccc1C2(F)F`, the viability in test [1] was 98%; in test [3], 98% (inactive); in test [4], 102% (inactive); in test [5], 105% (inactive); in test [6] (setting [9]), 88.9%; in test [6] (setting [10]) it was 105%. Moreover, in test [2], the Her2 level is 98% (inactive). Further, the differential viability (reversal) in test [6] (H69AR cells + 2 uM doxorubicin) is 16.4% (inactive). Moreover, the figures for the inhibition in test [7] and in test [8] were -4.4% (inactive) and -5.08% (inactive), respectively.
